This is a sample that favours compounds with a hit; in the whole collection about 3% have one here.
S1P1 ag pot = S1P1 agonists and agonism potentiators, primary screen, cell-based, primary and confirmation screens, CRE-bla reporter | Sphingosine 1-phosphate receptor 1 (Homo sapiens), P21453 | S1P1 CRE-bla cells, forskolin, beta-lactamase FRET, potentiator mode; S1P1 agonist co-added at EC20, 2 nM; 100% = saturating reference agonist, 0% = basal | activation, % at 9.5 µM | 0.57% of 56,000 active;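 active means activation above a cutoff set at the mean activation of all tested compounds plus 3 SD, cut at about 54% in these data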;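 further: forskolin at 4 µM as EC80 and the EC20 agonist is SEW2871; 100% = SEW2871 at its EC100 plus forskolin at EC80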
S1P3 agonist = human S1P3 receptor agonists, primary screen, cell-based, primary and confirmation, NFAT-BLA reporter; 0.1% of 60,000 active; AID 373, 2006; Sphingosine 1-phosphate receptor 3 (Homo sapiens), Q99500; S1P3 NFAT-BLA reporter cells, agonism, FRET ratio; relative to 1 µM S1P, basal subtracted; activation, % at 4.5 µM;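 active means activation above the screen-wide mean plus 3 SD, cut at about 4.5% in these data, passing the limit was not always enough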
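Benchmarks: high control 1 µM S1P / System: stable CHO line with human S1P3, Gα16, NFAT-BLA reporter / Dosing: single compound concentration, 4.5 µM final / Timing: 4 h compound at 37 °C, 2 h substrate at RT / Measured by: FRET β-lactamase substrate fluorescence, excitation 405 nm, 460/535 nm emission ratio, background-subtracted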
5-HT1A blocker = human 5-HT1a receptor antagonists, primary screen, cell-based, CHO, Ga15 NFAT-bla reporter | AID 612, 2007 | CHO 5-HT1a Ga15 NFAT-bla reporter, antagonist mode | 0.68% of 62,000 active | 5-hydroxytryptamine receptor 1A (Homo sapiens), P08908 | inhibition, % at 10 µM;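 active means inhibition above the mean of all tested compounds plus 3 SD, cut at about 43% in these data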;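 further: receptor stimulated by 5-CT agonist at 100 nM near EC80; beta-lactamase reporter measured by ratiometric fluorescence of a cleavable substrate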
5HT1E ag = 5-HT1E receptor agonists, primary screen, cell-based, HTS; 0.69% of 65,000 active; AID 574, 2007; CHO 5-HT1E Ga15 NFAT-bla reporter, FRET; 0% DMSO wells, 100% control agonist wells; 5-hydroxytryptamine receptor 1E (Homo sapiens), P28566; activation, % at 6 µM;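 active means activation above a set limit, the screen-wide mean activation plus 3 SD, cut at about 8.5% in these data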;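 further: 100% = positive control agonist at 1 µM giving full maximal response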
Target sequence (P28566 whole entry, looked up): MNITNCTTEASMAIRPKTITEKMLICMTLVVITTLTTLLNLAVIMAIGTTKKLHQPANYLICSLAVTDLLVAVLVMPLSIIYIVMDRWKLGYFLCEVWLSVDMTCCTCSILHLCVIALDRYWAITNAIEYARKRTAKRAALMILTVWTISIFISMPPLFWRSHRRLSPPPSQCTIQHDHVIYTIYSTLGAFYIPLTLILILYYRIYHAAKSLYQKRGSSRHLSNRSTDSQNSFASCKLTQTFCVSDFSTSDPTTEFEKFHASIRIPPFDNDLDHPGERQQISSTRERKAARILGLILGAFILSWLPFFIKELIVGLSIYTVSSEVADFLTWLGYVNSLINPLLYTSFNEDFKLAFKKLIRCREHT
HTR1E antagonist = 5-HT1E receptor antagonists, primary screen, cell-based, HTS; 5-hydroxytryptamine receptor 1E (Homo sapiens), P28566; 0.99% of 65,000 active; inhibition, % at 6 µM; AID 571, 2007; CHO 5-HT1E Ga15 NFAT-bla reporter, FRET, antagonist;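 active means inhibition above a set limit, the mean inhibition across every tested compound plus 3 SD, cut at about 29% in these data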;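 further: signal is the 460 over 535 nm emission ratio of beta-lactamase substrate; 0% = agonist plus DMSO wells and 100% = wells without agonist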
5HT1a ag = human 5-HT1a receptor agonists, primary screen, cell-based, CHO, Ga15 NFAT-bla reporter; 5-hydroxytryptamine receptor 1A (Homo sapiens), P08908; CHO 5-HT1a Ga15 NFAT-bla reporter, FRET ratio; 0% basal, 100% maximal reference agonist; activation, % at 10 µM; 0.56% of 65,000 active;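 active means activation above the screen-wide mean activation plus 3 SD, cut at about 19% in these data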;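 further: 0% = DMSO wells and 100% = 5-CT at EC100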
* hit, by the source's call; . = not tested or not shown.

SMILES	S1P1 ag pot	S1P3 agonist	5-HT1A blocker	5HT1E ag	HTR1E antagonist	5HT1a ag
Cc1ccc(-n2nnc3c(SCC(=O)N4CCN(c5ccccc5)CC4)ncnc32)cc1	.	.	-8	1	-1	0
C=CCNc1nc(-c2ccccc2)nc(-n2ccnc2)n1	-18	-1	8	2	14	0
CC1(C)Cc2c(c(N3CCCC3)nc3sc4c(N5CCN(CCO)CC5)ncnc4c23)CO1	.	.	-6	1	41*	6
COc1cc(NC(=O)c2cc3c(C)nc4ccccc4c3o2)cc(OC)c1OC	-24	-1	0	0	11	5
O=C1C2C3C=CC(CO)(O3)C2C(=O)N1c1ccc(-c2ccccc2)cc1 (configuration not stated)	.	.	88*	0	61*	-6
CC(C)(C)NC(=O)C(c1ccco1)N(C(=O)Cn1nnc(-c2ccc(F)cc2)n1)c1cccc(F)c1 (configuration not stated)	-7	-1	-3	10*	8	-1
CCN(CC)c1ccc2cc(-c3nc4ccccc4[nH]3)c(=O)oc2c1	26	-3	27	0	49*	-6
O=C1CN(C(=O)c2ccc(Br)o2)C(c2ccccc2)c2cc(Br)ccc2N1 (configuration not stated)	-36	-1	-6	1	4	1
COc1ccc2[nH]c3ccccc3c2c1	8	0	-1	0	-14	-3
CN(C)c1ccc(-c2nnn(Cc3ccccc3Br)n2)cc1	29	0	8	-1	0	0
N=c1n(CCN2CCOCC2)c2ccccc2n1CC(O)COc1ccccc1 (configuration not stated)	-27	0	1	0	0	-1
Cc1ccc(Nc2cc(C)nn2-c2nc(C)cc(C)n2)cc1	-11	-1	17	1	9	-1
COC(=O)C1=C(C)N2C(=O)CSC2=NC1c1ccc2c(c1)OCO2 (configuration not stated)	-15	0	6	-1	1	-2
Cc1cccc(N2CCN(C(=O)c3ccncc3)CC2)c1C	.	0	-7	19*	-3	2
COc1cc(C(=O)O)cc(Br)c1OC1CCCC1	6	-1	18	-1	9	-4
CCn1c(=NC(=O)c2ccc(N3C(=O)CCC3=O)cc2)sc2c(OC)ccc(OC)c21	-48	-1	12	2	31*	1
FC(F)(F)c1ccc(N2CCN(c3cc(-c4ccccc4)nc4ncnn34)CC2)nc1	108*	-1	-17	0	4	0
Cc1ccc(NC(=O)Cn2nnc(C(=O)Nc3ccc(C)c(C)c3)c2N)cc1	.	.	13	1	36*	-2
COCCCNC(=O)c1c(N)n(-c2cccc(S(N)(=O)=O)c2)c2nc3ccccc3nc12	-14	1	-25	3	-2	6
O=C(OC1CCOC1=O)c1cncc(Br)c1 (configuration not stated)	3	-1	-15	43*	1	-3
COCCN1Cc2cccc(C(=O)NCc3ccccn3)c2C1=O	-14	-1	-2	0	0	-2
Cc1c(C(=O)OCC2CCCO2)[nH]c2c1C(=O)CC(c1ccco1)C2 (configuration not stated)	2	0	15	-1	9	-5
O=C(c1noc2c1CCCC2)N1CCN(C(c2ccccc2)c2ccccc2)CC1	30	0	0	0	-7	-4
O=C(NCc1cccs1)C1CCCN(S(=O)(=O)c2cccc3cccnc23)C1 (configuration not stated)	-32	-1	-8	1	15	-2
